# Test results published in article PMC12248229 (PeerJ, 2025).
# Legend:
# [1] = cited from earlier work
# [2] = test system: patients with chronic kidney disease; conditions: diverse group of patients with chronic kidney disease, ref Fauchier, Fauchier & Angoulvant, 2021, Herrington et al., 2023, Santos-Gallego et al., Wanner et al., 2016; cited from earlier work
# P-gp = test: qRT-PCR mRNA expression in rat liver and intestine after 7 days of dosing; assay type: in vivo; conditions: after multiple doses
# Outline: (§1)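 Rats (n = 6/group) gavaged daily for 7 days with test compound: 2.5 or 1 mg/kg in 0.5% CMC-Na, or 100 mg/kg in 0.5% CMC-Na with 5% DMSO. Liver and intestine harvested under chloral hydrate and stored at −80 °C. TRNzol RNA extraction; 1 μg RNA reverse-transcribed. qPCR: 95 °C 15 min, then 40 cycles of 95 °C 10 s/60 °C 32 s. […] reference; 2^−ΔΔCT.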
# Ugt1a7 = test: as above; assay type: in vivo; conditions: after multiple doses
# Outline: as §1
# [3] = Stability of analytes in rat plasma; assay type: physicochemical; conditions: n = 6
# in vivo = assay type: in vivo, Sprague-Dawley (SD) rats; conditions: for half-life: t1/2, rats
# Oatp1b2 = test: qRT-PCR mRNA expression in rat liver after 7 days of dosing; assay type: in vivo; conditions: after multiple doses
# Outline: as §1
# [4] = Autosampler (15 °C) for 6 h, nominal 15 ng/mL
# [5] = Autosampler (15 °C) for 6 h, nominal 800 ng/mL
# [6] = Autosampler (15 °C) for 6 h, nominal 1,500 ng/mL
# [7] = Room temperature for 4 h, nominal 15 ng/mL
# [8] = Room temperature for 4 h, nominal 800 ng/mL
# [9] = Room temperature for 4 h, nominal 1,500 ng/mL
# [10] = Three freeze–thaw cycles (−80 °C to 25 °C), nominal 15 ng/mL
# [11] = Three freeze–thaw cycles (−80 °C to 25 °C), nominal 800 ng/mL
# [12] = Three freeze–thaw cycles (−80 °C to 25 °C), nominal 1,500 ng/mL
# [13] = −80 °C for 30 days, nominal 15 ng/mL
# [14] = −80 °C for 30 days, nominal 800 ng/mL
# [15] = −80 °C for 30 days, nominal 1,500 ng/mL
# [16] = rats, coadministered with sorafenib, versus control group
# [17] = rats, empagliflozin […] after sorafenib 100 mg/kg for 7 consecutive days, n = 6
smiles,measurement,setting,value
OC[C@H]1O[C@@H](c2ccc(Cl)c(Cc3ccc(O[C@H]4CCOC4)cc3)c2)[C@H](O)[C@@H](O)[C@@H]1O [Empagliflozin],"systemic exposure of each metabolite, of the total drug-related material","[1]; after oral administration, no reference given",less than 10%
same,time to highest levels in the body,"[1]; following a single oral dose, ref Scheen, 2014",1.0 to 2.0 h
same,dose eliminated in urine unchanged,"[1]; ref Scheen, 2014",11–19%
same,lowering of the occurrence of cardiovascular death events,[2],18%
same,decrease of mRNA expression of P-gp,P-gp; rat intestine,22.77%
same,decrease of mRNA expression of P-gp,P-gp; rat liver,61.19%
same,inhibition of mRNA expression of Ugt1a7,Ugt1a7; rat intestine,no significant inhibition
same,decrease of mRNA expression of Ugt1a7,Ugt1a7; rat liver,40.07%
same,Stability: Accuracy (RE%),[3]; [4],4.78%
same,Stability: Mean ± SD measured concentration,[3]; [4],15.72 ± 0.78 ng/mL
same,Stability: Accuracy (RE%),[3]; [5],6.63%
same,Stability: Mean ± SD measured concentration,[3]; [5],853.00 ± 50.88 ng/mL
same,Stability: Accuracy (RE%),[3]; [6],3.89%
same,Stability: Mean ± SD measured concentration,[3]; [6],"1,558.33 ± 99.48 ng/ml"
same,Stability: Accuracy (RE%),[3]; [7],−0.67%
same,Stability: Mean ± SD measured concentration,[3]; [7],14.90 ± 0.91 ng/mL
same,Stability: Accuracy (RE%),[3]; [8],4.71%
same,Stability: Mean ± SD measured concentration,[3]; [8],837.67 ± 29.62 ng/mL
same,Stability: Accuracy (RE%),[3]; [9],2.22%
same,Stability: Mean ± SD measured concentration,[3]; [9],"1,533.33 ± 37.77 ng/ml"
same,Stability: Accuracy (RE%),[3]; [10],−0.67%
same,Stability: Mean ± SD measured concentration,[3]; [10],14.90 ± 0.91 ng/mL
same,Stability: Accuracy (RE%),[3]; [11],6.65%
same,Stability: Mean ± SD measured concentration,[3]; [11],853.17 ± 38.25 ng/mL
same,Stability: Accuracy (RE%),[3]; [12],1.11%
same,Stability: Mean ± SD measured concentration,[3]; [12],"1,516.67 ± 97.50 ng/ml"
same,Stability: Accuracy (RE%),[3]; [13],1.56%
same,Stability: Mean ± SD measured concentration,[3]; [13],15.23 ± 1.43 ng/mL
same,Stability: Accuracy (RE%),[3]; [14],4.15%
same,Stability: Mean ± SD measured concentration,[3]; [14],833.17 ± 38.43 ng/mL
same,Stability: Accuracy (RE%),[3]; [15],−1.78%
same,Stability: Mean ± SD measured concentration,[3]; [15],"1,473.33 ± 93.31 ng/ml"
same,AUC(0-t),"in vivo; Sprague-Dawley, rat, in vivo, po, […], AUC0–t, rats, empagliflozin […] after sorafenib 100 mg/kg for 7 consecutive days, n = 6",563 ± 110 ng·h/mL
same,AUC(0-inf),"in vivo; Sprague-Dawley, rat, in vivo, po, […], AUC0–∞, rats, empagliflozin […] after sorafenib 100 mg/kg for 7 consecutive days, n = 6",586 ± 104 ng·h/mL
same,Cmax,"in vivo; Sprague-Dawley, rat, in vivo, po, […], Cmax, rats, empagliflozin […] after sorafenib 100 mg/kg for 7 consecutive days, n = 6",231 ± 78.5 ng/mL
same,MRT last,"in vivo; Sprague-Dawley, rat, in vivo, po, […], MRT0–t, rats, empagliflozin […] after sorafenib 100 mg/kg for 7 consecutive days, n = 6",2.86 ± 0.21 h
same,MRT inf,"in vivo; Sprague-Dawley, rat, in vivo, po, […], MRT0–∞, rats, empagliflozin […] after sorafenib 100 mg/kg for 7 consecutive days, n = 6",3.44 ± 0.52 h
same,Tmax,"in vivo; Sprague-Dawley, rat, in vivo, po, […], rats, empagliflozin […] after sorafenib 100 mg/kg for 7 consecutive days, n = 6",0.4 ± 0.17 h
same,Tmax,"in vivo; Sprague-Dawley, rat, in vivo, po, […], rats, empagliflozin […] oral, alone, n = 6",0.28 ± 0.12 h
same,half-life,"in vivo; Sprague-Dawley, rat, in vivo, po, […], empagliflozin […] after sorafenib 100 mg/kg for 7 consecutive days, n = 6",3.14 ± 1.09 h
same,half-life,"in vivo; Sprague-Dawley, rat, in vivo, po, […], empagliflozin […] oral, alone, n = 6",5.03 ± 2.29 h
same,difference in Cmax of empagliflozin (higher than control),in vivo; rats receiving both drugs versus control group,not statistically significant
same,decrease of Vz/F of empagliflozin,in vivo; [16],50.68%
same,increase of AUC0–t of empagliflozin,in vivo; [16],44.65%
same,increase of AUC0–∞ of empagliflozin,in vivo; [16],30.59%
same,CLz,in vivo; [17],73 ± 12.5 mL/min/kg
same,Vz,in vivo; [17],20.18 ± 8.16 L/kg
same,Vz,"in vivo; rats, empagliflozin […] oral, alone, n = 6",40.92 ± 16.03 L/kg
same,decrease of mRNA expression of Oatp1b2,Oatp1b2,37.43%
